These results are taken from ChEMBL document CHEMBL1126909, “Synthesis and pharmacological examination of benzofuran, indan, and tetralin analogues of 3,4-(methylenedioxy)amphetamine” (J Med Chem, 1993).

Test [1] deals with Rattus norvegicus. Put plainly: Percentage of nondisrupted animals selecting drug liver in 3 trained at 0.500 mg/kg. Conditions: dose 0.5 mg/kg. The format is functional. Put shortly: (§1)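 Rats and training are as above: male Sprague-Dawley, food-restricted, with training doses per drug group. Test drug was given ip in saline 30 min before extinction sessions. %SDL is the share of nondisrupted rats reaching 50 presses on the drug lever. A rat not completing 50 presses in 5 min was scored as disrupted.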

The subject of test [2] is Rattus norvegicus. Put plainly: Number of animals tested to that of number of animals disrupted in 3 trained at 1 mg/kg; Number of animals tested=10. The format is functional. The method, boiled down: (§2)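 Drug-discrimination rats were male Sprague-Dawley, 175–200 g, kept at about 80% of free-feeding weight. They were trained against saline on (S)-1c·HCl 1.75 mg/kg, 3·HCl 1.71 mg/kg or (S)-amphetamine sulfate 1 mg/kg. Test drug was given ip in 0.9% saline at 1 mL/kg, 30 min before sessions run under extinction. A session ended at 50 presses on one lever; failing 50 presses within 5 min was scored as disrupted.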

Test [3] deals with Rattus norvegicus. Nature of the test: Number of animals tested to that of number of animals disrupted in (s)-amphetamine trained at 1 mg/kg; Number of animals tested=10. The format is functional. The method, boiled down:
as §2

Test [4] deals with Rattus norvegicus. Nature of the test: Tested for drug-discrimination stimulus effect at 0.250 mg/kg in S-1c trained animals; 0.15-0.28. The format is functional. The method, boiled down: (§3)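 Male Sprague-Dawley rats (175–200 g) held at about 80% of free-feeding weight were trained on two levers to tell (S)-1c·HCl 1.75 mg/kg from saline. Test drugs were given in 0.9% saline, ip, 30 min before sessions run under extinction. A session ended at 50 presses on one lever, or was scored disrupted if not done within 5 min. %SDL counts nondisrupted rats. ED50 and 95% CI were derived by Litchfield–Wilcoxon.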

For test [5], the system named is Rattus norvegicus. Nature of the test: Number of animals tested to that of number of animals disrupted in 3 trained at 0.500 mg/kg; Number of animals tested=12. The format is functional. Conditions: dose 0.5 mg/kg. Put shortly: as §2
Test [6] relates to Rattus norvegicus. Nature of the test: Percentage of nondisrupted animals selecting drug liver in S-1c trained at 0.500 mg/kg. The format is functional. To be noted: dose 0.5 mg/kg. The method, boiled down:
as §3

The subject of test [7] is Rattus norvegicus. Nature of the test: Number of animals tested to that of number of animals disrupted in 3 trained at 0.125 mg/kg; Number of animals tested=10. The format is functional. Put shortly:
as §2

Test [8] concerns Rattus norvegicus. Put plainly: Percentage of nondisrupted animals selecting drug liver in 3 trained at 0.125 mg/kg. The format is functional. Put shortly: as §1
Test [9] relates to Rattus norvegicus. Nature of the test: Number of animals tested to that of number of animals disrupted in (s)-amphetamine trained at 0.250 mg/kg; Number of animals tested=14. The format is functional. To be noted: dose 0.25 mg/kg. The method, boiled down:
as §2

The subject of test [10] is Rattus norvegicus. Put plainly: Number of animals tested to that of number of animals disrupted in S-1c trained at 1 mg/kg; Number of animals tested=9. The format is functional. The method, boiled down: as §2
Test [11] relates to Rattus norvegicus. Put plainly: Tested for drug-discrimination stimulus effect at 0.250 mg/kg in s)-amphetamine trained animals; NS= No substitution. Also on record: dose 0.25 mg/kg. The format is functional, organism-based. The method, boiled down: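 Food-restricted male Sprague-Dawley rats were trained to tell (S)-amphetamine sulfate 1 mg/kg from saline. Test drug was given ip in 0.9% saline 30 min before extinction sessions, with 50 presses on one lever required within 5 min. No substitution was defined as 59% or less of nondisrupted rats selecting the drug lever, judged on the maximum across doses.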

The test system of test [12] is Rattus norvegicus. Nature of the test: Number of animals tested to that of number of animals disrupted in S-1c trained at 0.250 mg/kg; Number of animals tested=15. The format is functional. Conditions: dose 0.25 mg/kg. The method, boiled down:
as §2

Test [13] is filed under the species Rattus norvegicus. Nature of the test: Inhibitory concentration against [3H]- NE uptake in crude rat synaptosomes. The format is functional. To be noted: Brain. The method, boiled down:
(§4)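 Crude synaptosomes from male Sprague-Dawley rat tissue homogenised in ice-cold isotonic sucrose. Preincubated 5 min at 37 °C under aeration with pargyline (final 100 μM), then chilled. Tritiated transmitter added at 10 nM final and uptake run 5 min at 37 °C. Catecholamine buffer had 0.06 mM ascorbate. Filtered and counted by scintillation. 9–10 concentrations in triplicate, 3–4 experiments, four-parameter logistic fit for IC50 ± SEM.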

The test system of test [14] is Rattus norvegicus. Nature of the test: Percentage of nondisrupted animals selecting drug liver in S-1c trained at 0.250 mg/kg. The format is functional. To be noted: dose 0.25 mg/kg.
For test [15], the species on record is Rattus norvegicus. Nature of the test: Inhibitory concentration against [3H]- 5-HT uptake in crude rat synaptosomes. The format is functional. To be noted: Brain. Put shortly: as §4
For test [16], the system named is Rattus norvegicus. Put plainly: Number of animals tested to that of number of animals disrupted in 3 trained at 0.250 mg/kg; Number of animals tested=11. The format is functional. Conditions: dose 0.25 mg/kg. Put shortly: as §2
Test [17] concerns Rattus norvegicus. Put plainly: Number of animals tested to that of number of animals disrupted in (s)-amphetamine trained at 0.500 mg/kg; Number of animals tested=15. The format is functional. Conditions: dose 0.5 mg/kg.
Test [18] deals with Rattus norvegicus. Nature of the test: Percentage of nondisrupted animals selecting drug liver in S-1c trained at 0.125 mg/kg. The format is functional. The method, boiled down: as §1
In test [19] the test system is Rattus norvegicus. Put plainly: Percentage of nondisrupted animals selecting drug liver in 3 trained at 1 mg/kg. The format is functional. Put shortly: as §1
The test system of test [20] is Rattus norvegicus. Nature of the test: Percentage of nondisrupted animals selecting drug liver in 3 trained at 0.250 mg/kg. The format is functional. Conditions: dose 0.25 mg/kg. Put shortly: as §1
Test [21] is filed under the species Rattus norvegicus. Put plainly: Inhibitory concentration against [3H]- DA uptake in crude rat synaptosomes. The format is functional. To be noted: Brain. The method, boiled down:
as §4

Test [22] has as its system Rattus norvegicus. Put plainly: Percentage of nondisrupted animals selecting drug liver in (S)-amphetamine trained at 1 mg/kg. The format is functional. The method, boiled down:
as §1

Test [23] has as its system Rattus norvegicus. Put plainly: Number of animals tested to that of number of animals disrupted in (s)-amphetamine trained at 0.125 mg/kg; Number of animals tested=15. The format is functional. The method, boiled down: as §2
In test [24] the test system is Rattus norvegicus. Nature of the test: Percentage of nondisrupted animals selecting drug liver in S-1c trained at 1 mg/kg. The format is functional.
Test [25] relates to Rattus norvegicus. Put plainly: Number of animals tested to that of number of animals disrupted in S-1c trained at 0.125 mg/kg; Number of animals tested=14. The format is functional. The method, boiled down: as §2
Test [26] relates to Rattus norvegicus. Put plainly: Percentage of nondisrupted animals selecting drug liver in (S)-amphetamine trained at 0.250 mg/kg. The format is functional. To be noted: dose 0.25 mg/kg. The method, boiled down: as §1
Test [27] concerns Rattus norvegicus. Nature of the test: Number of animals tested to that of number of animals disrupted in S-1c trained at 0.500 mg/kg; Number of animals tested=15. Conditions: dose 0.5 mg/kg. The format is functional. Put shortly: as §2
Test [28] deals with Rattus norvegicus. Nature of the test: Percentage of nondisrupted animals selecting drug liver in (S)-amphetamine trained at 0.500 mg/kg. To be noted: dose 0.5 mg/kg. The format is functional. The method, boiled down: as §1
Test [29] has as its system Rattus norvegicus. Put plainly: Percentage of nondisrupted animals selecting drug liver in (S)-amphetamine trained at 0.125 mg/kg. The format is functional. The method, boiled down: as §1

Active and inactive are the calls of the source.

As usually defined, the ED50 is the dose that gives a 50% effect, or the effect in half of the subjects. In general, IC50 refers to the point on the concentration scale where inhibition reaches its midpoint. Read a low IC50 as inhibition by little substance. Turning to `CC(N)Cc1ccc2c(c1)CCC2` (stereo not given), the SDL in test [1] came to 83%; in test [6], 100%; in [8], 13%; in test [14], 70%; in test [18] it was 9%; in test [19], 100%. Further, the SDL is listed as 17% in test [20]; 0% in test [22]; 100% in [24]; 0% in [26]; 0% in [28]; 0% in [29]. Besides, the Activity was 8 in test [2]; 6 in test [3]; 6 in [5]; 2 in test [7]; 2 in test [9]; 2 in test [10]. Besides, the Activity turned out to be 5 in [12]; 5 in test [16]; 7 in test [17]; 2 in test [23]; 3 in test [25]; 3 in [27]. In test [4], this compound had a median effective dose (ED50) of 0.2 mg/kg. Further, the ED50 result in test [11] was “inactive”. Further, the IC50 in test [13] worked out at 0.849 µM; in test [15], 0.082 µM; in test [21], 1.85 µM.

`CC(N)Cc1ccc2c(c1)CCCC2` (stereo not given): the IC50 in test [13] amounted to 3.37 µM; in test [15], 0.121 µM; in test [21], 6.44 µM.

In the case of `CC(N)Cc1ccc2c(c1)OCO2` (stereo not given) [TENAMFETAMINE], the IC50 was 0.629 µM in test [13], 0.369 µM in test [15] and 1.36 µM in [21].
